Screening results as filed in PubChem.
ARNT-TACC3 inh: disruptors of ARNT/TACC3 protein interaction, primary screen, biochemical, AlphaScreen, single concentration | inhibition, % at 9.99 µM | Transforming acidic coiled-coil-containing protein 3 (Homo sapiens), Q9Y6A5 | hit rate 0.66% among 390,000 | AlphaScreen His-ARNT PAS-B/GST-TACC3 binding, luminescence; TACC3 fragment carries E629A point mutation;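 active = mean inhibition of replicates at least 50% and at least half of replicates each reaching 50%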
HTRA1 inhibitor: HTRA1 serine protease inhibitors, primary screen, biochemical, fluorescence polarization, HTS | recombinant HTRA1, FP-rhodamine activity-based probe | Q92743 | inhibition, % at 5.96 µM | hit rate 0.5% among 340,000 | AID 504803, 2011; in the data active = inhibition above about 36%
Target sequence (Q92743 whole entry, looked up): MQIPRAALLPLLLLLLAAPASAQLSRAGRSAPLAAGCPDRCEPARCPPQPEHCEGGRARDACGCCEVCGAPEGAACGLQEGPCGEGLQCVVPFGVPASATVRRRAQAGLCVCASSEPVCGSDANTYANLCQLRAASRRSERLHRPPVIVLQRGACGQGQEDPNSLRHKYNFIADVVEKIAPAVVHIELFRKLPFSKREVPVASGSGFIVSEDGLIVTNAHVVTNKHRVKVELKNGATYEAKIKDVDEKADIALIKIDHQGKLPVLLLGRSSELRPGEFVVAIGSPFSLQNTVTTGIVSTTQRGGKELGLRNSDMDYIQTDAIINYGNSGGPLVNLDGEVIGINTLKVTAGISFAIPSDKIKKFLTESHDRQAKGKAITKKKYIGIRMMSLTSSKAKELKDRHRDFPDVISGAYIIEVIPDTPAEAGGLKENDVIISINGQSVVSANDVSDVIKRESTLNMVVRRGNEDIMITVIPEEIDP
mABHD4 FP: ABHD4 inhibitors, primary screen, biochemical, fluorescence polarization, mouse | inhibition, % at 8.92 µM | purified mABHD4, FP-Rh probe fluorescence polarization | AID 720543, 2013 | (Lyso)-N-acylphosphatidylethanolamine lipase (Mus musculus), Q8VD66 | hit rate 0.54% among 370,000;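 active = inhibition exceeding the mean over every tested compound plus 3 SD, cut at about 30% in these data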
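Test system: mABHD4 protein; Read-out basis: % inhibition; Incubation: 45 min + 60 min at 25 °C; Repeats: single replicate; Technique: fluorescence polarization with parallel and perpendicular emission, 525/598 nm; Compound: 8.92 µM, single dose; Benchmarks: full inhibition S159A mutant plus DMSO, zero as sample-well median.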
TCR-CD3 inh: inhibitors of human TCR-CD3 interaction, primary screen, biochemical, fluorescence, TAMRA-labeled TCR probe. hit rate 0.37% among 360,000. T-cell receptor (TCR). inhibition, % at 9.4 µM;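 also: recombinant mutant TCR 2C K166C tagged with TAMRA read by polarization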
SIAE primary: human SIAE inhibitors, primary screen, biochemical, fluorescence polarization, FP-Rh probe, 1536-well HTS. Sialate O-acetylesterase (Homo sapiens), Q9HAT2. SIAE FP-Rh probe binding. inhibition, % at 9.66 µM. hit rate 0.69% among 370,000. AID 1053197, 2014;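 active = inhibition above a cutoff: mean of compounds within the control limits plus 3 SD of those, cut at about 17% in these data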
BSA TAMRA ctr: compounds interfering with TAMRA-BSA probe, counter-screen for TCR-CD3 interaction inhibitor project, biochemical, fluorescence, TAMRA-labeled BSA | TAMRA-labeled BSA probe fluorescence counterscreen | AID 652035, 2013 | shares compounds with TCR-CD3 inh | inhibition, % at 9.4 µM | hit rate 10% among 1,200; in the data active = inhibition above about 23%
TCR-CD3 conf: TCR-CD3 interaction inhibitors, retest, confirmation, biochemical, fluorescence, TAMRA-labeled TCR probe | TAMRA-labeled TCR probe fluorescence binding assay | shares compounds with TCR-CD3 inh | hit rate 48% among 1,200 | inhibition, % at 9.4 µM | AID 652036, 2013
Numbers stand for hits; . = inactive; / = no result given; + = active, no number. Rows were chosen to be rich in hits. Some 1.8% of all compounds tested hit in one or more screens of this group. Rule as the data show it, unless noted: active = inhibition above about 19%; inactive = the rest.

SMILES	ARNT-TACC3 inh	HTRA1 inhibitor	mABHD4 FP	TCR-CD3 inh	SIAE primary	BSA TAMRA ctr	TCR-CD3 conf
Cc1ccc(O)c(NC(=O)CSc2ccc(Cl)cc2)c1	.	.	.	.	.	/	/
O=C(CSc1ccc(-c2ccccc2)nn1)N1CCN(c2ccccc2)CC1	.	.	.	.	.	/	/
Oc1ccc(-c2cn3c(n2)SCC3)cc1O	.	.	.	37.5	.	.	32.9
Cc1ccc(C(=O)OCC(=O)Nc2ccc(C(N)=O)cc2)s1	.	.	.	+	.	.	.
C[C@H]1CN([C@@H](C)CO)C(=O)c2cc(C#CC(C)(C)O)cnc2O[C@H]1CN(C)C(=O)C1CCC1	.	/	/	/	/	/	/
CCCNC(=O)N(C)C[C@@H]1Oc2cc(C#CCC(C)C)ccc2S(=O)(=O)N([C@H](C)CO)C[C@H]1C	.	/	/	/	/	/	/
COc1ccc(NC(=O)CSc2sc3c(O)cc(=O)[nH]c3c2C#N)c(OC)c1	.	.	.	28.7	.	.	20.1
COc1ccccc1Nc1nc(C)cc(C)c1C(N)=O	/	.	.	.	.	/	/
COc1cc(/C=C\C(=O)NCc2ccc3c(c2)cc(C)n3C)cc(OC)c1OC	.	.	.	31.2	.	.	.
CC(C)[C@H](NC(=O)c1ccco1)C(=O)OCC(=O)c1ccc2c(c1)NC(=O)CO2	/	.	.	118.1	.	.	.
Cc1cc2cc(CNC(=O)c3ccco3)ccc2n1C	.	.	.	30.6	.	.	.
O=C(Nc1ccc(Cl)c(Cl)c1)c1cccc(S(=O)(=O)NCc2cccnc2)c1	.	.	.	32.6	.	.	.
COc1ccc(C(=O)NNC(=S)NC(=O)/C=C/c2cccs2)cc1	.	.	.	24.6	.	.	.
Cc1csc(NC(=O)CSc2sc3c(O)cc(=O)[nH]c3c2C#N)n1	.	.	.	23.2	.	.	.
CC=Cc1ccc2n(c1=O)C[C@H]1[C@H](CO)[C@@H](C(=O)Nc3ccc(-c4ccccc4)cc3)N(CC)[C@@H]21 (mixture of isomers)	.	/	/	/	/	/	/
COc1ccc(NC(=S)c2ccc(N(C)C)cc2)cc1	.	.	.	.	.	/	/
CCOc1ccc(CC(=O)NCc2ccc3c(c2)cc(C)n3C)cc1	.	.	.	30.9	.	.	.
CCCCc1c(-c2ccccc2OC)ncn1C1CCCCC1	/	/	.	20.8	.	.	.
CCCOc1cc(N)ccc1C(=O)OCCN(CC)CC	.	.	.	.	.	/	/
COc1ccc(COc2cc(-c3cccc(OC)c3)nc3ccc(NC(=O)c4cccnc4)cc23)cc1	.	.	.	37.8	.	.	22.6
COc1ccc(C(=O)NNC(=S)NC(=O)c2cccc([N+](=O)[O-])c2)cc1	.	.	.	20.6	.	.	28.5
c1ccc(-c2cc3c(ccc4nonc43)nn2)cc1	.	.	.	.	.	/	/
OC(c1ccc(F)cc1)c1nc(-c2ccncc2)cs1 (configuration not stated)	/	/	.	46.5	.	.	.
O=c1[nH]c(=S)[nH]c2c1C(c1ccc(Br)cc1)c1c([nH]c(=S)[nH]c1=O)O2	.	.	.	22.3	.	.	.
COc1ccc(S(=O)(=O)Nc2ccc3c(c2)CC(=O)N([C@H](C)CO)C[C@@H](C)[C@H](CN(C)C(=O)Nc2ccc(F)cc2)O3)cc1	.	/	/	/	/	/	/
SMILES	ARNT-TACC3 inh	HTRA1 inhibitor	mABHD4 FP	TCR-CD3 inh	SIAE primary	BSA TAMRA ctr	TCR-CD3 conf
CN(C)/C=C1\SC(=S)N(c2ccc(Br)cc2)C1=O	.	.	.	30.5	.	90.0	76.0
CCCOc1ccc(/C=c2\sc3nc(-c4ccco4)nn3c2=O)cc1OCC	.	.	.	.	.	/	/
O=C(NC(=S)Nc1ccc(Br)cn1)c1cccs1	.	.	.	26.8	.	.	.
CC(=O)OCC1OC(n2ccc3ccccc32)C(OC(C)=O)C(OC(C)=O)C1OC(C)=O (configuration not stated)	.	.	.	.	.	/	/
O=C(NNC(=S)NC(=O)c1cccs1)c1ccc(O)cc1	.	.	.	26.3	.	.	23.1
Cc1noc(C)c1NC(=O)Nc1ccc2c(c1)C(=O)N([C@@H](C)CO)C[C@H](C)[C@@H](CN(C)Cc1ccccc1)O2	.	/	/	/	/	/	/
CNC(=S)NNC(=O)c1cccn(Cc2cccc(Cl)c2)c1=O	/	.	.	21.7	.	.	26.6
OCCN1CCN(c2cnc(-c3ccsc3)cn2)CC1	/	/	.	38.2	.	.	.
CNC(=S)NNC(=O)c1cccn(Cc2ccc(Cl)c(Cl)c2)c1=O	/	.	.	22.0	.	.	26.8
CCn1c(C)nc2cc(C(=O)NNC(=S)NC(=O)c3ccc(OC)cc3)ccc21	.	.	.	35.6	.	.	31.6
CN1CCN(C(=O)CCC(=O)NCc2ccc(F)cc2)CC1	.	.	.	.	.	/	/
C/C(=N\NC(=O)c1ccccc1OCc1ccc(F)cc1)c1ccccn1	.	.	.	.	.	/	/
C[C@@H]1CN([C@@H](C)CO)S(=O)(=O)c2ccc(C#CC3CCCCC3)cc2O[C@H]1CN(C)C	.	/	/	/	/	/	/
Cc1cc(C)nc(Nc2ccc(N3CCOCC3)cc2)n1	.	.	.	.	.	/	/
COc1ccc(N2CC(C(=O)N/N=C/c3cc([N+](=O)[O-])ccc3O)CC2=O)cc1 (configuration not stated)	.	.	.	25.5	.	.	.
COc1ccc(S(=O)(=O)Nc2noc3ccccc23)cc1	.	.	.	.	.	/	/
COc1cccc(S(=O)(=O)NCc2ccc(C(=O)Nc3ccc(Cl)c(Cl)c3)cc2)c1	.	.	.	34.5	.	.	.
Cc1nnc2sc(SCc3ccc(Br)cc3)nn2c1=O	.	.	.	.	.	/	/
COCC#Cc1ccc2c(c1)O[C@@H](CN(C)Cc1ccc3c(c1)OCO3)[C@H](C)CN([C@H](C)CO)S2(=O)=O	.	/	/	/	/	/	/
Cc1c(C(=O)N/N=C/c2ccncc2)nnn1-c1nonc1N	.	.	.	.	.	/	/
OCc1ccccc1CNCc1ccccc1	.	.	.	.	.	/	/
COc1ccc(C(=O)NC(=S)NNC(=O)c2ccc(O)cc2)cc1[N+](=O)[O-]	.	.	.	28.1	.	.	27.6
